Calls of active or inactive are those of the source. The rule behind the calls is not given here.
Key:
Genome polyprotein [1] = biological target: T1, Genome polyprotein (dengue virus type 2, UniProt P29990); test: Chemical stability of the compound in DENV2 NS2B-NS3 protease assay buffer assessed as DENV2 NS2B-NS3 protease-mediated amide bond cleavage by measuring reduction in AUC at 100 uM measured after 8 hrs by HPLC analysis; format: ADME; conditions: dengue virus type 2, buffer
How it was run: (§1)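 Compound incubated with isolated protease (SARS-CoV-2 Mpro or DENV-2 protease) in that enzyme's assay buffer for 8 h; remaining compound quantified by HPLC with UV/Vis detection (peak AUC).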

HeLa [2] = test: Cytotoxicity against human HeLa cells expressing luciferase-based DENV-2 protease reporter system assessed as reduction in cell viability by celltiter-blue assay; format: toxicity
How it was run: (§2)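 CellTiter-Blue viability in HeLa reporter cells or Huh-7 cells, on plates run in parallel with the reporter or titer-reduction assay under the same treatment; each concentration in triplicate.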

[3] = biological target: Replicase polyprotein 1ab (Severe acute respiratory syndrome coronavirus 2) (UniProt P0DTD1); test: Inhibition of C-terminal His tagged SARS CoV-2 main protease transfected in Escherichia coli BL21 (DE3) using 2-Abz-Ser-AlaVal-Leu-Gln-Ser-Gly-Tyr(3-NO2)-Arg-OH as substrate at 50 uM preincubated for 15 mins followed by substrate addition and measured after 15 mins by FRET assay relative to control; conditions: time 30.0 min
[4] = biological target: Genome polyprotein (dengue virus type 2) (UniProt P29990); test: Inhibition of full length DENV2 NS2B-NS3 protease in human HeLa cells expressing luciferase reporter gene at 12.5 uM incubated for 24 hrs by luminescence analysis relative to control; format: cell-based
How it was run: (§3)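 Stable DENV2pro reporter HeLa cells seeded at 2×10^4 per well and dosed immediately; 24 h at 37 °C, lysed 15 min, coelenterazine (2.75 μM in PBS) injected, luminescence read 5 s. Triplicates; % inhibition vs untreated cells; EC50 by 4-parameter fit with cell-free background subtraction.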

Genome polyprotein [5] = biological target: T1, Genome polyprotein; test: Inhibition of full length DENV2 NS2B-NS3 protease in human HeLa cells expressing luciferase reporter gene incubated for 24 hrs by luminescence analysis; format: cell-based; how it was run: as §3
HeLa [6] = test: Cytotoxicity against human HeLa cells expressing renilla luciferase reporter construct assessed as reduction in cell viability at 12.5 uM by luciferase based analysis; format: toxicity
[7] = Permeability of compound in PBS at pH 7.4 measured after 5 hrs by HPLC-UV based PAMPA assay; format: ADME; conditions: pH 7.4, 5 h
[8] = biological target: T2, Replicase polyprotein 1ab (Severe acute respiratory syndrome coronavirus 2, UniProt P0DTD1); test: Inhibition of C-terminal His tagged SARS CoV-2 main protease transfected in Escherichia coli BL21 (DE3) using 2-Abz-Ser-AlaVal-Leu-Gln-Ser-Gly-Tyr(3-NO2)-Arg-OH as substrate preincubated for 15 mins followed by substrate addition and measured after 15 mins by FRET assay
[9] = biological target: Replicase polyprotein 1ab (Severe acute respiratory syndrome coronavirus 2) (UniProt P0DTD1); test: Inhibition of C-terminal His tagged SARS CoV-2 main protease transfected in Escherichia coli BL21 (DE3) at 50 uM incubated in presence of DTT
How it was run: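 Mpro fluorogenic inhibition assay repeated with 1 mM DTT added to the assay buffer.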

[10] = biological target: T2, Replicase polyprotein 1ab; test: Chemical stability of the compound in SARS-CoV-2 main protease assay buffer assessed as SARS-CoV-2 main protease-mediated amide bond cleavage at 100 uM measured after 8 hrs by HPLC based UV-Vis analysis; format: ADME; conditions: severe acute respiratory syndrome coronavirus 2, buffer; how it was run: as §1
dengue virus type 2 = test: Antiviral activity against Dengue virus serotype 2 infected in Huh-7 cells assessed as reduction in virus titer at 12.5 uM incubated for 48 hrs followed by infection of Vero E6 cells with supernatant and measured after 7 days by crystal violet staining based analysis relative to control; format: functional; design: scale not given: the % may be the effect or the level left; conditions: time 9 day
How it was run: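 Huh-7 cells (1×10^4/well, overnight) infected with DENV-2 at MOI 1 for 2 h, medium changed, compound added; 48 h, triplicate supernatants pooled. Titer by plaque assay: Vero E6 infected 1 h with 10^-1 to 10^-6 dilutions, plaque medium 7 days, formaldehyde-fixed, crystal violet stained, plaques counted.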

Huh-7 = test: Cytotoxicity against human Huh-7 cells infected with Dengue virus serotype 2 assessed as reduction in cell viability by celltiter-blue assay; format: toxicity, cell-based; how it was run: as §2
[11] = Selectivity index, ratio of EC50 for inhibition of full length DENV2 NS2B-NS3 protease in human HeLa cells expressing luciferase reporter gene to IC50 for inhibition of C-terminal His tagged SARS CoV-2 main protease transfected in Escherichia coli BL21 (DE3); format: cell-based
[12] = biological target: Replicase polyprotein 1ab (Severe acute respiratory syndrome coronavirus 2) (UniProt P0DTD1); test: Binding affinity to C-terminal His tagged SARS CoV-2 main protease transfected in Escherichia coli BL21 (DE3) assessed as covalent bond formation by measuring mass adduct at 100 uM by ESI-TOF analysis
How it was run: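 Compounds at 100 μM incubated with active Mpro (3 μM) in 50 mM Tris-HCl pH 7.4, 100 mM NaCl, 20% v/v ethylene glycol, 0.0016% Brij 58; adducts sought by LC-ESI-TOF MS, C18 column, water/acetonitrile with 0.1% formic acid gradient, negative mode.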

[13] = Selectivity index, ratio of CC50 for cytotoxicity against human HeLa cells expressing luciferase-based DENV-2 protease reporter system to EC50 for inhibition of full length DENV2 NS2B-NS3 protease in human HeLa cells expressing luciferase reporter gene; format: toxicity, cell-based; conditions: read-out: Ratio CC50/EC50

SMILES	CC50 (HeLa [2])	inhibition [3]	inhibition [4]	EC50 (Genome polyprotein [5])	also measured
O=C(Nc1ccc2c(c1)B(O)OC2)c1cccc(OCc2ccc(Cl)cc2)c1	75.3 µM	43.5%	–	–	Stability (Genome polyprotein [1]): Stable
CN(c1ccc2c(c1)B(O)OC2)S(=O)(=O)c1ccc(Cl)cc1	> 50 µM	< 10%	24.2%	> 50 µM	Activity (HeLa [6]): Non-Toxic
N=C(N)Nc1ccc2c(c1)B(O)OC2	> 100 µM	88%	< 10%	–	permeability [7]: Impermeable; IC50 [8]: 10 µM; inhibition [9]: Active; Activity (HeLa [6]): Non-Toxic
O=C(Nc1ccc2c(c1)B(O)OC2)OCc1ccccc1	> 50 µM	< 10%	67.5%	4 µM	–
N#Cc1ccc(COc2cccc(C(=O)Nc3ccc4c(c3)B(O)OC4)c2)cc1	> 200 µM	43.4%	–	–	permeability [7]: Permeable
N#Cc1ccc(CNc2ccc3c(c2)B(O)OC3)cc1	> 100 µM	< 10%	41.8%	–	–
O=C(Nc1cccc(C(=O)Nc2ccc3c(c2)B(O)OC3)c1)c1ccccc1	> 200 µM	45.6%	51.5%	13.1 µM	IC50 [8]: 52.3 µM; Stability [10]: Stable
Cc1cccc(COc2cccc(C(=O)Nc3ccc4c(c3)B(O)OC4)c2)c1	72.6 µM	55.5%	85.2%	–	IC50 [8]: 59.8 µM; Activity (dengue virus type 2): 72.6%; Activity (Huh-7): Non-Toxic
O=C(Nc1ccc2c(c1)B(O)OC2)c1cccc(Oc2ccccc2)c1	> 50 µM	34.6%	77.4%	6.4 µM	–
O=C(NCc1ccc(B(O)O)cc1)c1cccc(OCc2ccccc2)c1	> 50 µM	18.5%	29.3%	14 µM	Ratio [11]: 5
O=C(Oc1cncc(Cl)c1)c1cccs1	–	95%	–	–	IC50 [8]: 1.7 µM
O=C(Nc1ccc2c(c1)B(O)OC2)c1cccc(OCC2CCCCC2)c1	123 µM	29.3%	79.1%	–	–
CC(C)(C)NC(=O)N[C@H](C(=O)N1C[C@H]2[C@@H]([C@H]1C(=O)NC(CC1CCC1)C(=O)C(N)=O)C2(C)C)C(C)(C)C (stereo partly drawn)	–	70.8%	–	–	Activity [12]: Active
OB1OCc2cc(F)ccc21 [TAVABOROLE]	> 50 µM	< 10%	15.3%	–	–
O=C(Nc1ccc2c(c1)B(O)OC2)c1ccc(Oc2ccccc2)cc1	> 50 µM	19.5%	79.7%	3.5 µM	permeability [7]: Permeable; Stability (Genome polyprotein [1]): Stable
COc1cccc(COc2cccc(C(=O)Nc3ccc4c(c3)B(O)OC4)c2)c1	> 200 µM	45.7%	90%	–	–
O=C(Nc1ccc2c(c1)B(O)OC2)c1cccc(NCc2ccccc2)c1	144 µM	46.9%	73.6%	5.2 µM	IC50 [8]: 56.9 µM
O=C(Nc1ccc2c(c1)B(O)OC2)c1ccc(OCc2ccc(Cl)cc2)cc1	> 50 µM	20.4%	31.3%	14.5 µM	permeability [7]: Permeable; Stability (Genome polyprotein [1]): Stable

SMILES	CC50 (HeLa [2])	inhibition [3]	inhibition [4]	EC50 (Genome polyprotein [5])	also measured
Nc1ccc(C(=O)Nc2ccc3c(c2)B(O)OC3)cc1	> 200 µM	39.7%	14.3%	–	–
O=C(Nc1ccccc1)Nc1ccc2c(c1)B(O)OC2	> 200 µM	15.9%	31%	22.5 µM	–
O=C(Nc1ccc2c(c1)B(O)OC2)c1ccc(OCc2ccccc2)cc1	> 50 µM	39.6%	54.4%	8.8 µM	–
O=C(Nc1ccc2c(c1)B(O)OC2)c1ccc(N2CCOCC2)cc1	> 50 µM	12.7%	41.1%	17.1 µM	Activity (HeLa [6]): Non-Toxic
O=C(Nc1cccc(B(O)O)c1)c1cccc(OCc2ccccc2)c1	> 50 µM	< 10%	65.1%	12.5 µM	permeability [7]: Permeable; Ratio [11]: 5; Activity (HeLa [6]): Non-Toxic
O=C(Nc1ccc2c(c1)B(O)OC2)c1ccc(C(F)(F)F)cc1	> 50 µM	21%	< 10%	–	Activity (HeLa [6]): Non-Toxic
COc1cccc(C(=O)Nc2ccc3c(c2)B(O)OC3)c1	> 100 µM	24.3%	60.1%	6.4 µM	–
O=S(=O)(Nc1ccc2c(c1)B(O)OC2)c1ccc(Cl)cc1	> 50 µM	< 10%	51.6%	9.2 µM	permeability [7]: Permeable
OB1OCc2ccccc21 [BENZOXABOROLE]	> 100 µM	< 10%	< 10%	–	Activity (HeLa [6]): Non-Toxic
O=C(Nc1ccc2c(c1)B(O)OC2)c1ccccc1OCc1ccccc1	> 50 µM	40.6%	66.7%	6.1 µM	permeability [7]: Permeable
Cc1onc(-c2ccc(F)cc2)c1C(=O)Nc1ccc2c(c1)B(O)OC2	> 100 µM	< 10%	32.6%	21.6 µM	Activity (HeLa [6]): Non-Toxic
O=C(Nc1ccc2c(c1)B(O)OC2)c1cccc(OCc2ccccc2)n1	124 µM	99.6%	–	–	IC50 [8]: 38.5 µM
CCCCCC(=O)Nc1ccc2c(c1)B(O)OC2	> 200 µM	< 10%	37.2%	19.2 µM	–
O=C(Nc1ccc2c(c1)B(O)OC2)c1cccc(OCc2c(Cl)cccc2Cl)c1	39.7 µM	32.6%	–	–	permeability [7]: Permeable; selectivity ratio [13]: 74
Nc1ccc2c(c1)B(O)OC2	> 100 µM	17.5%	< 10%	–	Activity (HeLa [6]): Non-Toxic
CC(C(=O)Nc1ccc2c(c1)B(O)OC2)c1cccc(Oc2ccccc2)c1 (stereo not drawn)	> 50 µM	19%	76.7%	3.1 µM	–
O=[N+]([O-])c1ccc2c(c1)B(O)OC2	> 100 µM	< 10%	14.5%	–	–

Source: ChEMBL document CHEMBL5113504, “Discovery of potent benzoxaborole inhibitors against SARS-CoV-2 main and dengue virus proteases” (Eur J Med Chem, 2022)
